bCat nuc transl: beta-catenin nuclear translocation modulation. 0.3% of 190,000 active. HeLa beta-catenin nuclear translocation, immunofluorescence imaging. nuclear translocation activity, % at 5 µM;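 active means nuclear translocation activity above 50% at 5 µM, with a well cell count of 50 or more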;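 further: per-cell ratio of nuclear to cytoplasmic median beta-catenin stain intensity; plate controls were DMSO negative control for no effect and GSK-3 inhibitor IX positive control for full effect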
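Test system: human HeLa cell line; Doses: 5 µM primary, 0.02–20 µM confirmation; Incubation: 24 h compound exposure, 37°C; Detection: beta-catenin immunofluorescence imaging with DAPI; Read-out: beta-catenin nuclear/cytoplasmic ratio, % activation.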
APP 5UTR inh: APP translation inhibition. SH-SY5Y APP 5'UTR-luciferase reporter, luminescence. inhibition, % at 2 µM. 0.82% of 190,000 active. AID 1285;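 active means inhibition above a set limit, derived from the sample mean plus 3 SD, cut at about 45% in these data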
BaF3 parental: parental Ba/F3 viability inhibition as JAK2V617F counter-screen | 1.1% of 220,000 active | AID 1486 | CellTiter-Glo ATP luminescence | inhibition, % at 5.6 µM;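 active means inhibition above a per-campaign cutoff, the mean inhibition of all tested compounds plus 3 SD, cut at about 27% in these data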;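 further: 0% = DMSO wells and 100% = JAK Inhibitor I control wells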
Ba/F3 V617F tox: loss of viability in JAK2V617F-driven Ba/F3 cells; Ba/F3 EpoR-JAK2V617F viability, ATP luminescence; inhibition, % at 5.6 µM; 1.1% of 220,000 active;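 active means inhibition above the campaign mean plus 3 SD over all tested compounds, cut at about 24% in these data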;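 further: cytokine-independent growth of Ba/F3 cells driven by EpoR plus mutant JAK2; 0% = DMSO-treated cells and 100% = JAK inhibitor I control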
L major viab: Leishmania major promastigote growth inhibition; Leishmania major promastigotes, resazurin fluorescence viability; inhibition, % at 10 µM; 9% of 200,000 active; AID 1063; in the data active means inhibition above about 50%;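 further: promastigotes grown with compound for 44 hours at 28 °C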
MT stabilizer: microtubule stabilizers in HeLa cells. HeLa tubulin immunostaining HCS, 24 h; share of cells brighter than vehicle mean+2SD. % tubulin-high responders, % at 10 µM. 0.83% of 200,000 active. AID 2205;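 active means plate Z-score above 3 for both tubulin-high and condensed-nucleus cell shares, with cell loss under 80%, at 10 µM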;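 further: anti alpha tubulin signal scored within the nucleus-defined area of each cell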
Numbers without * were called inactive; · = not tested or not shown. This is a sample that favours compounds with a hit; in the whole collection about 9.6% have one here.

SMILES	bCat nuc transl	APP 5UTR inh	BaF3 parental	Ba/F3 V617F tox	L major viab	MT stabilizer
COc1ccc(NS(=O)(=O)c2ccc(S(=O)(=O)N(C)C)cc2)cc1S(N)(=O)=O	-1	-37	3	4	-5	4
O=[N+]([O-])c1ccc2nc(-c3ccccc3)cc(-c3ccccc3)c2c1	0	-13	2	-1	-10	2
COc1cc(OC)c(C2N(c3ccccn3)C(=O)C3CCCN32)cc1OC (stereo not drawn)	-4	2	3	1	-4	4
Cc1ccsc1/C=N/n1c(-c2ccccn2)n[nH]c1=S	-1	-9	3	4	46	4
S=C(Nc1ccccc1)N1CCN(Cc2ccccc2)CC1	1	·	39*	5	·	·
COc1cc(C)c(Cl)cc1S(=O)(=O)NCCN1CCOCC1	-1	10	6	2	-3	3

Assay outcomes as filed in PubChem.
